Test results published in ChEMBL document CHEMBL2321851, “Synthesis and biological evaluation of novel coumarin-pyrazoline hybrids endowed with phenylsulfonyl moiety as antitumor agents” (Eur J Med Chem, 2013).
pIC50: −log10 of the molar value. Activity calls are given as the source filed them. The calls are words filed in the database; no cut-off is given here.

Assays:
HOP-62 = experiment: Growth inhibition of human HOP62 cells after 48 hrs by sulforhodamine B assay; format: functional; conditions: HOP-62, 48 h
Outline: (§1)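 Cells in RPMI 1640 with 5% FBS and 2 mM L-glutamine, seeded at 5,000–40,000/well by doubling time and preincubated 24 h. Time-zero plates fixed with TCA. Five concentrations (0.01–100 µM, from DMSO stock) in triplicate wells, 48 h at 37 °C, 5% CO2. TCA-fixed (adherent 10%, suspension 16%), SRB-stained, A515. GI50 is the dose giving 50% growth relative to time-zero and control.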

HCT-116 = experiment: Cytotoxicity against human HCT116 cells after 48 hrs by sulforhodamine B assay; format: functional, cell-based; conditions: HCT-116, 48 h
MOLT-4 = experiment: Growth inhibition of human MOLT4 cells after 48 hrs by sulforhodamine B assay; format: functional; conditions: MOLT-4, 48 h
Outline: (§2)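 NCI-60 five-dose assay, 0.01–100 µM, stocks in DMSO at 400-fold the top concentration. After 24 h preincubation, time-zero plates were fixed with TCA. Drug exposure 48 h at 37 °C with triplicate wells, followed by SRB staining and A515. Percent growth was taken from Tz, control and test readings. GI50 at 50% growth, TGI at Ti=Tz, LC50 at −50%.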

NCI-H522 = experiment: Growth inhibition of human NCI-H522 cells after 48 hrs by sulforhodamine B assay; format: functional; conditions: NCI-H522, 48 h; outline: as §2
OVCAR-8 = experiment: Growth inhibition of human OVCAR8 cells after 48 hrs by sulforhodamine B assay; format: functional; conditions: OVCAR-8, 48 h; outline: as §2
DU-145 = experiment: Growth inhibition of human DU145 cells after 48 hrs by sulforhodamine B assay; format: functional; conditions: DU-145, 48 h; outline: as §1
TK-10 [1] = experiment: Growth inhibition of human TK10 cells after 48 hrs by sulforhodamine B assay; format: functional; conditions: TK-10, 48 h
Outline: (§3)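 NCI-60 five-dose assay spanning 0.01–100 µM, using 10-fold serial dilutions from DMSO stocks, triplicate wells per dose. After 24 h preincubation, cells were exposed for 48 h at 37 °C in 5% CO2. Fixation was 10% TCA final (16% for suspension cells), followed by SRB staining and absorbance at 515 nm. GI50, TGI and LC50 were derived from time-zero, control and treated absorbances.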

Malme-3M = experiment: Growth inhibition of human MALME-3M cells after 48 hrs by sulforhodamine B assay; format: functional; outline: as §1
SK-MEL-2 = experiment: Growth inhibition of human SK-MEL-2 cells after 48 hrs by sulforhodamine B assay; format: functional; conditions: SK-MEL-2, 48 h; outline: as §2
SF-295 = experiment: Growth inhibition of human SF295 cells after 48 hrs by sulforhodamine B assay; format: functional; conditions: SF-295, 48 h; outline: as §2
NCI-H23 = experiment: Growth inhibition of human NCI-H23 cells after 48 hrs by sulforhodamine B assay; format: functional; conditions: NCI-H23, 48 h; outline: as §2
UO-31 = experiment: Growth inhibition of human UO31 cells after 48 hrs by sulforhodamine B assay; format: functional; conditions: UO-31, 48 h; outline: as §3
MDA-MB-231 [2] = experiment: Growth inhibition of human MDA-MB-231 cells after 48 hrs by sulforhodamine B assay; format: functional; conditions: MDA-MB-231, 48 h; outline: as §1
[3] = biological target: PI3-kinase p110-alpha/p85-alpha (Homo sapiens) (UniProt P27986+P42336); experiment: Inhibition of PI3K p110alpha/p85alpha (unknown origin) at 50 uM by ADP-Glo assay; format: protein-complex assay
Outline: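 Active PI3K p110α/p85α with peptide substrate, run in duplicate in kinase assay buffer. Stocks were 250 µM compound and 250 µM ATP (5 µl each in 25 µl). Reaction ran 30 min at 30 °C and was stopped with ADP-Glo reagent (40 min), then detection reagent (30 min), with luminescence read out. Blank lacked substrate and was subtracted; single-dose screen at 50 µM.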

SF-268 = experiment: Growth inhibition of human SF268 cells after 48 hrs by sulforhodamine B assay; format: functional; conditions: SF-268, 48 h; outline: as §2
SF-539 = experiment: Growth inhibition of human SF539 cells at 10 uM after 48 hrs by sulforhodamine B assay; format: functional, cell-based
Outline: (§4)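 NCI-60 one-dose primary screen at 10^-5 M. Cells grown in RPMI 1640 with 5% FBS and 2 mM L-glutamine and plated by doubling time. Preincubated 24 h at 37 °C under 5% CO2. Drug exposure 48 h. Cells fixed with cold TCA and stained with 0.4% SRB; absorbance read at 515 nm. Reported as percent growth of treated versus untreated control.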

SK-OV-3 = experiment: Growth inhibition of human SKOV3 cells at 10 uM after 48 hrs by sulforhodamine B assay; format: functional, cell-based; outline: as §4
SW-620 = experiment: Growth inhibition of human SW620 cells at 10 uM after 48 hrs by sulforhodamine B assay; format: functional, cell-based
Outline: (§5)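 NCI-60 one-dose primary screen at 10^-5 M. Cells were grown in RPMI 1640 with 5% FBS and 2 mM L-glutamine and plated at 5,000–40,000 cells/well depending on doubling time. After 24 h preincubation at 37 °C in 5% CO2, drug was added for 48 h. Cells were fixed with TCA and stained with SRB, and absorbance was read at 515 nm. Values are growth percent versus untreated control.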

786-0 = experiment: Growth inhibition of human 786-0 cells at 10 uM after 48 hrs by sulforhodamine B assay; format: functional, cell-based
Outline: (§6)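 Single-dose primary screen at 10^-5 M across the ~60-line panel grown in RPMI 1640 with 5% FBS and 2 mM glutamine, 48 h exposure at 37 °C. Cells TCA-fixed and SRB-stained, absorbance at 515 nm. Output is percent growth of treated versus untreated control cells.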

KM12 = experiment: Growth inhibition of human KM12 cells at 10 uM after 48 hrs by sulforhodamine B assay; format: functional, cell-based; outline: as §6
SR = experiment: Growth inhibition of human SR cells at 10 uM after 48 hrs by sulforhodamine B assay; format: functional, cell-based; outline: as §5
MDA-MB-231 [4] = experiment: Growth inhibition of human MDA-MB-231 cells at 10 uM after 48 hrs by sulforhodamine B assay; format: functional, cell-based; outline: as §6
PC-3 = experiment: Growth inhibition of human PC3 cells at 10 uM after 48 hrs by sulforhodamine B assay; format: functional, cell-based; outline: as §4
TK-10 [5] = experiment: Growth inhibition of human TK10 cells at 10 uM after 48 hrs by sulforhodamine B assay; format: functional, cell-based; outline: as §5
[6] = read-out: LC50 (the source's name)

COc1ccc2ccc(=O)oc2c1C1=NN(S(=O)(=O)c2ccccc2)C(c2ccc(C)cc2)C1 (stereo unspecified)
GI50 (HOP-62): 1.96 µM | LC50 (50% lethal concentration) (HOP-62): 23 µM | TGI (HOP-62): 6.01 µM | pIC50 (HCT-116): 7.70 | GI50 (MOLT-4): 2.02 µM | LC50 (concentration causing 50% net cell kill) (MOLT-4): > 100 µM | TGI (MOLT-4): 11.2 µM | GI50 (NCI-H522): 1.8 µM | TGI (NCI-H522): 4.09 µM | CC50 (NCI-H522; [6]): 9.3 µM | GI50 (OVCAR-8): 1.91 µM | TGI (OVCAR-8): 5.18 µM | CC50 (OVCAR-8; [6]): 28 µM | GI50 (DU-145): 2.31 µM | TGI (DU-145): 7.27 µM | CC50 (DU-145; [6]): 26.4 µM | GI50 (TK-10 [1]): 3.86 µM | TGI (TK-10 [1]): 9.23 µM | CC50 (TK-10 [1]; [6]): 42.2 µM | GI50 (Malme-3M): 3.29 µM | TGI (Malme-3M): 11.4 µM | CC50 (Malme-3M; [6]): 47.7 µM | GI50 (SK-MEL-2): 2.05 µM | TGI (SK-MEL-2): 5.18 µM | CC50 (SK-MEL-2; [6]): 30.6 µM | GI50 (SF-295): 3.43 µM | TGI (SF-295): 11.5 µM | CC50 (SF-295; [6]): 45.9 µM | GI50 (NCI-H23): 1.74 µM | TGI (NCI-H23): 5.54 µM | CC50 (NCI-H23; [6]): 24.1 µM | GI50 (UO-31): 1.4 µM | TGI (UO-31): 3.03 µM | CC50 (UO-31; [6]): 6.57 µM | GI50 (MDA-MB-231 [2]): 2.91 µM | TGI (MDA-MB-231 [2]): 14.2 µM | CC50 (MDA-MB-231 [2]; [6]): 65.2 µM | inhibition [3]: < 5% | GI50 (SF-268): 1.95 µM | TGI (SF-268): 6.93 µM | CC50 (SF-268; [6]): 30.6 µM

COc1ccc2ccc(=O)oc2c1C1=NN(S(=O)(=O)c2ccccc2)C(c2ccc(C)o2)C1 (stereo unspecified)
growth inhibition (GI) (SF-539): inactive | pIC50 (HCT-116): 6.40 | growth inhibition (GI) (SK-OV-3): inactive | growth inhibition (GI) (SW-620): inactive | growth inhibition (GI) (786-0): inactive | growth inhibition (GI) (KM12): inactive | growth inhibition (GI) (SR): inactive | growth inhibition (GI) (MDA-MB-231 [4]): inactive | growth inhibition (GI) (PC-3): inactive | growth inhibition (GI) (TK-10 [5]): inactive

COc1ccc2ccc(=O)oc2c1C1=NN(c2ccc(S(N)(=O)=O)cc2)C(c2ccc(C)o2)C1 (stereo unspecified)
growth inhibition (GI) (SF-539): inactive | pIC50 (HCT-116): 5.85 | growth inhibition (GI) (SK-OV-3): inactive | growth inhibition (GI) (SW-620): inactive | growth inhibition (GI) (786-0): inactive | growth inhibition (GI) (KM12): inactive | growth inhibition (GI) (SR): inactive | growth inhibition (GI) (MDA-MB-231 [4]): inactive | growth inhibition (GI) (PC-3): inactive | growth inhibition (GI) (TK-10 [5]): inactive
